Measured values gathered from unrelated publications.
Compare with care: the assays were run in different laboratories.
CDK5 with p35: Cyclin-dependent kinase 5, with p35 (CDK5, Homo sapiens, UniProt Q00535)
SCN1A: Sodium channel protein type 1 subunit alpha (SCN1A, Homo sapiens, UniProt P35498)

Compound	target	test	test system	setting	measurement	result
C[C@H]1O[C@H](O[C@H]2[C@H](O)[C@@H](O)[C@@H](O[C@H]3[C@H](O)[C@@H](O)C(O)O[C@@H]3CO)O[C@@H]2CO)[C@H](O)[C@@H](O)[C@@H]1N[C@H]1C=C(CO)[C@@H](O)[C@H](O)[C@H]1O (stereo partly drawn)	Alpha-glucosidase MAL12 (MAL12, Saccharomyces cerevisiae S288c, UniProt P53341)	enzyme activity, inhibitor, absorbance	–	1000 µg/mL	inhibition	80.6%
CNc1ncc2c(/C=C/C(=O)N3CCC(OC)CC3)nn(Cc3cccc(C(F)(F)F)c3)c2n1	CDK5 with p35	enzyme activity, inhibitor, radiometric	–	1 µM	remaining activity	89%
Cc1cc([C@@H](C)Nc2ccccc2C(=O)O)c2nc(N3CCC(F)(F)CC3)c(C#N)c(=O)n2c1	High affinity nerve growth factor receptor (NTRK1, Homo sapiens, UniProt P04629)	binding, competition with immobilised ligand	–	10 µM	remaining binding	97%
CC12CC3CC(C)(C1)CC(N)(C3)C2	SCN1A	ion current, inhibitor, patch clamp	–	3 µM	inhibition	0.782%
C[C@@H]1CC2=C(CN1Cc1cccc(C#N)c1)C(=O)N(Cc1ccc(Br)cc1)C1=NCCN12	ATP-dependent Clp protease proteolytic subunit, mitochondrial (CLPP, Homo sapiens, UniProt Q16740)	thermal stability, DSF	–	670 µM	ΔTm	17.7 °C
C=CC(=O)N1CCC(COCC(=O)N2CCN(c3nc(-c4cnc(N)nc4C(F)F)nc(N4CCOC[C@@H]4C)n3)CC2)CC1	Mitotic checkpoint serine/threonine-protein kinase BUB1 (BUB1, Homo sapiens, UniProt O43683)	binding, competition with immobilised ligand	–	1 µM	remaining binding	93%
CC(C)NCC(O)COc1cccc2ccccc12 (stereo not drawn)	SCN1A	ion current, inhibitor, patch clamp	–	10 µM	inhibition	16.4%
COc1cc(-c2cncc3c2CN(C)Cc2cc(N4CCNCC4)ccc2-3)cc(OC)c1OC	Focal adhesion kinase 1 (PTK2, Homo sapiens, UniProt Q05397)	enzyme activity, inhibitor	–	1 µM	remaining activity	102%
O=C1NC(=O)C(c2ccccc2)(c2ccccc2)N1	SCN1A	ion current, inhibitor, patch clamp	–	3 µM	inhibition	0.654%
CNC[C@H](O)c1cccc(O)c1	Alpha-1A adrenergic receptor (ADRA1A, Homo sapiens, UniProt P35348)	calcium signal, agonist	COS-7	–	Emax	~80%
CC(=O)c1c(C)c2cnc(Nc3ccc(N4CCNCC4)cn3)nc2n(C2CCCC2)c1=O	CDK5 with p35	enzyme activity, inhibitor, ADP detection	–	1 µM	activity vs control	103%
Cc1nnc(SCC2=C(C(=O)O)N3C(=O)[C@@H](NC(=O)Cn4cnnn4)[C@H]3SC2)s1	SCN1A	ion current, inhibitor, patch clamp	–	30 µM	inhibition	7.45%
